pPAFAH FP inh: pPAFAH (human) enzyme inhibition | recombinant pPAFAH, FP-rhodamine probe fluorescence polarization | inhibition, % at 3.39 µM | 330,000 compounds, 1.5% hits | AID 463082;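 active means inhibition above the mean inhibition across the screen plus 3 SD, cut at about 25% in these data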;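 further: inhibitors block binding of the rhodamine activity-based probe so polarization drops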
Target sequence (Q13093 whole entry, looked up): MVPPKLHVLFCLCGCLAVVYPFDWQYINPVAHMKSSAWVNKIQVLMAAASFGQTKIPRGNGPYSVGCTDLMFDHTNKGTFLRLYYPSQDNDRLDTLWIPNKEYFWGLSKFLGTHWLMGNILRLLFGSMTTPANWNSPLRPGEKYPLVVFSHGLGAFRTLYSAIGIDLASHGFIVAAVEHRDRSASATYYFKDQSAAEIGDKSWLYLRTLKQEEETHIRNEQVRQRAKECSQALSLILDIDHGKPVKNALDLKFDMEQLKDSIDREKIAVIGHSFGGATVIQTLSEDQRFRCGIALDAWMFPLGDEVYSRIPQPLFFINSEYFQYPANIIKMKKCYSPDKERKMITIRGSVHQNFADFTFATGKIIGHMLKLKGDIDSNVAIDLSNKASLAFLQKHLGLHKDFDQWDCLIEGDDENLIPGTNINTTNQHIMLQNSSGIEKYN
PAFAH2 inh: PAFAH2 (human) inhibition | Q99487 | recombinant PAFAH2, FP-rhodamine activity probe, fluorescence polarization | inhibition, % at 3.39 µM | 340,000 compounds, 0.99% hits;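 active means inhibition above the mean over all tested compounds plus 3 SD, cut at about 30% in these data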;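 further: inhibitors block probe labeling of enzyme so polarization drops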
PAFAH1B2 FP inh: inhibitors of human PAFAH1B2; P68402; recombinant PAFAH1B2, FP-rhodamine activity probe, fluorescence polarization; inhibition, % at 3.39 µM; 340,000 compounds, 1.2% hits; AID 492953;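 active means inhibition above the mean of all tested compounds plus 3 SD, cut at about 24% in these data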
Apaf1 inhib: human Apaf-1 inhibition; reconstituted apoptosome caspase-3 activity, DEVD-Rh110 fluorescence; O14727; inhibition, % at 20 µM; 330,000 compounds, 0.71% hits; active means inhibition of at least 40% at 20 µM
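Material: reconstituted apoptosome with Apaf-1, cytochrome c, caspase-9, procaspase-3, dATP / Buffer or medium: pH 7.5 Hepes buffer with CHAPS, BSA, DTT / Also added: cytochrome c with DEVD-Rh110 / Schedule: compound with Apaf-1, dATP, procaspase-3 30 min, then 50 min reaction, room temperature / Technique: rhodamine 110 fluorescence at Ex 480/Em 540 nm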
PAFAH1B3 FP inh: PAFAH1B3 (human) inhibition; Q15102; 340,000 compounds, 0.28% hits; recombinant PAFAH1B3, FP-rhodamine probe, fluorescence polarization; inhibition, % at 3.39 µM;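 active means inhibition above the screen-wide average of all tested compounds plus 3 SD, cut at about 25% in these data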
Target sequence (Q15102 whole entry, looked up): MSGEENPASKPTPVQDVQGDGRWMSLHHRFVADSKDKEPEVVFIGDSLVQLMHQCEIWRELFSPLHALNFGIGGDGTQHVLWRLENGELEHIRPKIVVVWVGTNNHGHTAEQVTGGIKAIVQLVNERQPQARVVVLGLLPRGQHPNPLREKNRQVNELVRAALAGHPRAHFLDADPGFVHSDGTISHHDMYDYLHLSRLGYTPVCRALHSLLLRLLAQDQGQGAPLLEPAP
A number is an active result. In the library only some 3.1% were active in any assay of this set; here they are far more common.

Screening CCCC(C)C(=O)Nc1ncc(S(=O)(=O)c2ccc([N+](=O)[O-])cc2)s1 (configuration not stated) returned pPAFAH FP inh inactive, PAFAH2 inh inactive, PAFAH1B2 FP inh inactive, Apaf1 inhib inactive and PAFAH1B3 FP inh inactive.
Screening Cc1ccc(NC(=O)CNc2cccc(S(=O)(=O)N3CCCCC3)c2)cc1F returned pPAFAH FP inh 31.1, PAFAH2 inh inactive, PAFAH1B2 FP inh inactive, Apaf1 inhib inactive and PAFAH1B3 FP inh inactive.
For CCC1=NN2C(=N)/C(=C\c3cccn3-c3ccc(C)c(C)c3)C(=O)N=C2S1 the results were pPAFAH FP inh inactive, PAFAH2 inh inactive, PAFAH1B2 FP inh inactive, Apaf1 inhib inactive and PAFAH1B3 FP inh inactive.
Screening COc1ccc(OC)c(Nc2ccc(Nc3cc(OC)ccc3OC)nn2)c1 returned pPAFAH FP inh 30, PAFAH2 inh inactive, PAFAH1B2 FP inh inactive, Apaf1 inhib inactive and PAFAH1B3 FP inh inactive.
CCOc1ccc(N=C/C=C/c2ccccc2)c(O)c1 was read as pPAFAH FP inh 32, PAFAH2 inh inactive, PAFAH1B2 FP inh inactive, Apaf1 inhib inactive and PAFAH1B3 FP inh inactive.
`Cc1ccc(C)c(NC(=O)CN(C)C(=O)c2ccc(-c3cccc(C(F)(F)F)c3)o2)c1` gave pPAFAH FP inh inactive, PAFAH2 inh inactive, PAFAH1B2 FP inh inactive, Apaf1 inhib inactive and PAFAH1B3 FP inh inactive.
For O=S(=O)(NCc1c(Cl)cccc1Oc1ccccc1)c1ccccc1 the results were pPAFAH FP inh inactive, PAFAH2 inh inactive, PAFAH1B2 FP inh inactive, Apaf1 inhib inactive and PAFAH1B3 FP inh inactive.
Screening OCC[C@H]1C[C@@H](O)[C@H](O)[C@]2(OCCc3ccccc32)O1 returned pPAFAH FP inh inactive, PAFAH2 inh inactive, PAFAH1B2 FP inh inactive, Apaf1 inhib inactive and PAFAH1B3 FP inh inactive.
For CCN(CC)S(=O)(=O)c1ccc(N2CCN(C)CC2)c(NC(=O)Nc2ccc(C)cc2)c1 the results were pPAFAH FP inh inactive, PAFAH2 inh inactive, PAFAH1B2 FP inh inactive, Apaf1 inhib inactive and PAFAH1B3 FP inh inactive.
COc1ccc(-c2csc(Nc3ccc(S(N)(=O)=O)cc3)n2)cc1 was read as pPAFAH FP inh inactive, PAFAH2 inh inactive, PAFAH1B2 FP inh inactive, Apaf1 inhib inactive and PAFAH1B3 FP inh inactive.
Screening NC(=O)c1ccc(N=Cc2ccc([N+](=O)[O-])s2)cc1 returned pPAFAH FP inh inactive, PAFAH2 inh 60, PAFAH1B2 FP inh inactive and PAFAH1B3 FP inh inactive.
Screening N#C/C(=C\c1cccs1)c1nc2ccccc2[nH]1 returned pPAFAH FP inh inactive, PAFAH2 inh inactive, PAFAH1B2 FP inh inactive and PAFAH1B3 FP inh inactive.
For O=C(NCc1cccnc1)c1cc(Sc2cccc(Cl)c2)nc2ccccc12 the results were pPAFAH FP inh 33, PAFAH2 inh inactive, PAFAH1B2 FP inh inactive, Apaf1 inhib inactive and PAFAH1B3 FP inh inactive.
Screening Cc1cc(O)c(C(=O)/C=C/c2ccc(C(C)C)cc2)c(=O)o1 returned PAFAH2 inh inactive, PAFAH1B2 FP inh 27.7, Apaf1 inhib inactive and PAFAH1B3 FP inh inactive.
For COc1cc(=O)n(C)c2ccccc12 the results were pPAFAH FP inh inactive, PAFAH2 inh inactive, PAFAH1B2 FP inh inactive, Apaf1 inhib inactive and PAFAH1B3 FP inh inactive.
For Cc1ccc(C)c(NC(=O)CN(C)C(=O)c2cccc(S(=O)(=O)N3CCCC3)c2)c1 the results were PAFAH2 inh inactive, PAFAH1B2 FP inh inactive, Apaf1 inhib inactive and PAFAH1B3 FP inh inactive.
CCC(CO)Oc1cc(NC(=O)Cc2ccccc2)c2ncn(C(C)C)c2c1 (configuration not stated) was read as pPAFAH FP inh 26.3, PAFAH2 inh inactive, PAFAH1B2 FP inh inactive, Apaf1 inhib inactive and PAFAH1B3 FP inh inactive.
`Cc1onc(-c2ccccc2)c1C(=O)NC(=S)Nc1sc2c(c1C#N)CCCC2` gave pPAFAH FP inh inactive, PAFAH2 inh inactive, PAFAH1B2 FP inh inactive, Apaf1 inhib inactive and PAFAH1B3 FP inh inactive.
`O=C(Oc1ccc(OC(=O)c2ccco2)c(S(=O)(=O)c2ccc(Br)cc2)c1)c1ccco1` gave pPAFAH FP inh inactive, PAFAH2 inh inactive, PAFAH1B2 FP inh 45, Apaf1 inhib inactive and PAFAH1B3 FP inh inactive.
`COc1ccccc1C(=O)ON=C1c2ccccc2-c2ccccc21` gave pPAFAH FP inh 29, PAFAH2 inh 57, PAFAH1B2 FP inh inactive, Apaf1 inhib inactive and PAFAH1B3 FP inh inactive.
CC(C)N=c1scc(-c2cccs2)n1/N=C/c1ccc(O)c(O)c1O was read as pPAFAH FP inh 68, PAFAH2 inh inactive, PAFAH1B2 FP inh inactive, Apaf1 inhib inactive and PAFAH1B3 FP inh inactive.
`COc1cc(CNCc2cc(OC)c(OC)c(OC)c2)cc(OC)c1` gave pPAFAH FP inh inactive, PAFAH2 inh inactive, PAFAH1B2 FP inh inactive, Apaf1 inhib inactive and PAFAH1B3 FP inh inactive.
Screening O=C(COC(=O)Cc1ccc(Cl)cc1)Nc1ccc(OC(F)F)cc1 returned pPAFAH FP inh 29.4, PAFAH2 inh inactive, PAFAH1B2 FP inh inactive, Apaf1 inhib inactive and PAFAH1B3 FP inh inactive.
For COc1ccccc1C(=O)NC1CC(C)(C)NC(C)(C)C1 the results were pPAFAH FP inh inactive, PAFAH2 inh inactive, PAFAH1B2 FP inh inactive, Apaf1 inhib inactive and PAFAH1B3 FP inh inactive.
For COc1ccc(NS(=O)(=O)c2cccc(NC(=O)CCC(=O)c3cccs3)c2)cc1 the results were pPAFAH FP inh 33, PAFAH2 inh inactive, PAFAH1B2 FP inh inactive, Apaf1 inhib inactive and PAFAH1B3 FP inh inactive.
Cc1ccc(NC(=O)O/N=C/c2ccc(Br)cc2)cc1 was read as pPAFAH FP inh inactive, PAFAH2 inh inactive, PAFAH1B2 FP inh 58, Apaf1 inhib inactive and PAFAH1B3 FP inh inactive.
`C=CCn1c(-c2cccn(Cc3ccc(Cl)cc3)c2=O)n[nH]c1=S` gave pPAFAH FP inh inactive, PAFAH2 inh inactive, PAFAH1B2 FP inh 33, Apaf1 inhib inactive and PAFAH1B3 FP inh inactive.
`CCOC(=O)c1c2c(n(C)c1COC)C(=O)C(=O)c1ccc(Br)cc1-2` gave pPAFAH FP inh inactive and Apaf1 inhib 96.8.
CCOc1ccc(NCC(=O)N/N=C/C=C/c2ccccc2)cc1 was read as pPAFAH FP inh inactive, PAFAH2 inh inactive, PAFAH1B2 FP inh inactive, Apaf1 inhib inactive and PAFAH1B3 FP inh inactive.
For CC1=NOC2(C1)N(C)c1ccccc1C2(C)C (configuration not stated) the results were pPAFAH FP inh inactive, PAFAH2 inh inactive, PAFAH1B2 FP inh inactive, Apaf1 inhib inactive and PAFAH1B3 FP inh inactive.
Screening CC(C)(C)c1ccc(C2=CC(c3ccccc3)n3ncnc3N2)cc1 (configuration not stated) returned pPAFAH FP inh 26.1, PAFAH2 inh inactive, PAFAH1B2 FP inh 58.1, Apaf1 inhib inactive and PAFAH1B3 FP inh inactive.
Screening NC(N)=Nc1cc2ccccc2c2ccccc12 returned pPAFAH FP inh inactive and Apaf1 inhib 77.
For COc1ccc(/C=C2\SC(=S)N(NS(=O)(=O)c3ccc(C)cc3)C2=O)c(OC)c1 the results were pPAFAH FP inh inactive, PAFAH2 inh inactive, PAFAH1B2 FP inh inactive, Apaf1 inhib inactive and PAFAH1B3 FP inh inactive.
`COc1ccc(CC(=O)N/N=C(\C)c2cccs2)cc1` gave pPAFAH FP inh inactive, PAFAH2 inh inactive, PAFAH1B2 FP inh inactive, Apaf1 inhib inactive and PAFAH1B3 FP inh inactive.
